Reference: ChEMBL document CHEMBL1124749, “Analogues of 1,5-bis(4-amidinophenoxy)pentane (pentamidine) in the treatment of experimental Pneumocystis carinii pneumonia” (J Med Chem, 1990)
Where “and” joins values, the source holds several entries; their conditions need not be identical. Identical values can stand only once.

How the values were obtained:
Pneumocystis carinii [1] = assay: (§1) Ability to reduce the severity of PCP in immunosuppressed rats after (iv) administration of 10 mg/kg/day; assay type: functional
Outline: (§2)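 Male Sprague-Dawley rats (150–200 g, barrier raised) were given corticosteroids to induce PCP. From week 6, groups of eight or more received the compound by single daily iv injection in 0.4 mL saline for 14 days, generally at 10 mg/kg. Rats were killed at the end of week 8. GMS-stained lung sections were scored from 0.5 to 4 (4 = >50% involvement), with saline and pentamidine control groups.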

Rattus norvegicus [2] = assay: as §1; assay type: functional; outline: as §2
Calf thymus DNA = assay: DNA binding affinity at low ionic strength as change in midpoint; assay type: nucleic-acid assay; details: Bos taurus
Pneumocystis carinii [3] = assay: Ability to reduce the severity of PCP in immunosuppressed rats after (i.v.) administration of 10 mg/kg/day; assay type: functional; details: route intravenous; outline: as §2
[4] = Cytotoxicity in […], spleen and kidneys for pathologic changes by light microscopy.+ = animals survived without observable distress; assay type: tissue-based; details: rat
Outline: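 In corticosteroid-immunosuppressed rats given 14 daily iv doses for PCP, liver, spleen and kidneys were examined for pathology by light microscopy, and health was recorded daily. Toxicity was graded at 10 mg/kg or the highest dose tested on a scale from 0 (no local, clinical or histologic toxicity) to 4+ (≥50% of animals died).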

Serine protease 1 [5] = molecular target: T1, Serine protease 1 (Homo sapiens, UniProt P07477); assay: Inhibition of trypsin by amidase assay.
T1 sequence (P07477 whole entry): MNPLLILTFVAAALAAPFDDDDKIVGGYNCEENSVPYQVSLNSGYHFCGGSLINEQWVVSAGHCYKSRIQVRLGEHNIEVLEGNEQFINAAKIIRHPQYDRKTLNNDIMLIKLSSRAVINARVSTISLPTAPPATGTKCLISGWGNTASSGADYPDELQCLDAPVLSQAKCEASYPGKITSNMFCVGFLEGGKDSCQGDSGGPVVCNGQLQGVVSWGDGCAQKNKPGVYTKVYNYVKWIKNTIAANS

Rattus norvegicus [6] = species: Rattus norvegicus; assay: Ability to reduce the severity of PCP in histologic score (represents scattered cysts,25-50% lung involved with small intense areas of infection); assay type: functional; outline: as §2
Rattus norvegicus [7] = species: Rattus norvegicus; assay: Ability to reduce the severity of PCP in histologic score (represents >50% lung involved with many intense areas of focal infection); assay type: functional; outline: as §2
Pneumocystis carinii [8] = assay: as §1; assay type: functional; outline: as §2; remark: listed apart in the source
Serine protease 1 [9] = molecular target: T1, Serine protease 1; assay: Inhibition of trypsin by amidase assay
Rattus norvegicus [10] = assay: Ability to reduce the severity of PCP in immunosuppressed rats after (iv)administration; not tested in animals, Insoluble; assay type: functional, organism-based

SMILES | No. of animals (Pneumocystis carinii [1]) | No. of animals (Rattus norvegicus [2]; in the assay text read “1.25 mg/kg/day” for “10 mg/kg/day”) | ΔTm (Calf thymus DNA) | No. of animals (Pneumocystis carinii [3]) | Toxicity [4] | Ki (Serine protease 1 [5]) | No. of animals (Rattus norvegicus [6]) | No. of animals (Rattus norvegicus [7]) | No. of animals (Pneumocystis carinii [8]) | Ki (Serine protease 1 [9]) | No. of animals (Rattus norvegicus [2]) | No. of animals (Rattus norvegicus [10])
Cl.Cl.N=C(N)c1ccc(OCCCCOc2ccc(C(=N)N)cc2Cl)c(Cl)c1 | 1 | 0 | 8.9 °C | 2 and 3 |  |  |  |  |  |  |  | 
Cl.N=C(N)c1ccc(OCCCCCOc2ccc(C(=N)N)cc2N)c(N)c1 | 5 |  | 10.8 °C |  | animals survived without observable distress | 1.8 µM | 1 | 0 |  |  |  | 
Cl.Cl.N=C(N)c1cccc(OCCCCCOc2cccc(C(=N)N)c2)c1 | 3 |  | 6.8 °C |  | animals survived without observable distress | 3.8 µM |  |  | 4 |  |  | 
Cl.Cl.N=C(N)c1ccc(OCCCCCOc2ccc(C(=N)N)cc2[N+](=O)[O-])c([N+](=O)[O-])c1 | 2 |  | 9.7 °C |  |  | 1 µM |  |  | 0 |  |  | 
Cl.Cl.N=C(N)c1ccc(OCCCOc2ccc(C(=N)N)cc2)cc1 | 4 |  | 14.7 °C |  | animals survived without observable distress | 3.3 µM |  |  | 3 |  |  | 
Cl.N=C(N)c1ccc(OCCCCCOc2ccc(C(=N)N)cc2)cc1 [PENTAMIDINE HYDROCHLORIDE] | 28 |  | 10.7 °C |  |  | 2.3 µM |  |  | 21 |  |  | 
Cl.Cl.N=C(N)c1cccc(OCCCOc2cccc(C(=N)N)c2)c1 | 1 |  | 7.6 °C |  |  | 1.1 µM |  |  | 2 |  |  | 
Cl.Cl.N=C(N)c1cccc(OCCCCCCOc2cccc(C(=N)N)c2)c1 | 4 |  | 7.3 °C |  | animals survived without observable distress | 4 µM |  |  | 1 |  |  | 
Cl.Cl.N=C(N)c1cccc(OCCCCOc2cccc(C(=N)N)c2)c1 | 1 |  | 8.1 °C |  |  | 1.8 µM |  |  | 2 |  |  | 
Cl.N=C(N)c1ccc(NCCCCNc2ccc(C(=N)N)cc2)cc1 | 1 |  | 10.3 °C |  |  | 1.6 µM |  |  |  |  |  | 
Cl.N=C(N)c1ccc(NCCCCCNc2ccc(C(=N)N)cc2[N+](=O)[O-])c([N+](=O)[O-])c1 | 3 |  | 12.7 °C | 2 and 1 |  | 8 µM |  |  |  |  |  | 
Cl.Cl.N=C(N)c1ccc(OCCCCCCOc2ccc(C(=N)N)cc2)cc1 | 3 |  | 9.1 °C |  |  | 2.7 µM |  |  | 3 |  |  | 
COc1cc(C(=N)N)ccc1OCCCCCOc1ccc(C(=N)N)cc1OC.Cl.Cl | 4 |  | 12 °C |  |  | 1.3 µM |  |  | 2 |  |  | 
Cl.N=C(N)c1ccc(OCCOc2ccc(C(=N)N)cc2N)c(N)c1 | 4 |  | 8.8 °C |  |  |  | 0 | 0 |  | 5 µM |  | 
Cl.c1cc(C2=NCCN2)ccc1OCCCCCOc1ccc(C2=NCCN2)cc1 | 3 |  | 10.5 °C |  |  | > 2000 µM | 0 | 0 |  |  |  | 
COc1cc(C(=N)N)ccc1OCCCCOc1ccc(C(=N)N)cc1OC.Cl.Cl | 4 |  | 10.2 °C |  |  |  |  |  | 3 |  |  | 

SMILES | No. of animals (Pneumocystis carinii [1]) | No. of animals (Rattus norvegicus [2]; in the assay text read “1.25 mg/kg/day” for “10 mg/kg/day”) | ΔTm (Calf thymus DNA) | No. of animals (Pneumocystis carinii [3]) | Toxicity [4] | Ki (Serine protease 1 [5]) | No. of animals (Rattus norvegicus [6]) | No. of animals (Rattus norvegicus [7]) | No. of animals (Pneumocystis carinii [8]) | Ki (Serine protease 1 [9]) | No. of animals (Rattus norvegicus [2]) | No. of animals (Rattus norvegicus [10])
Cl.Cl.N=C(N)c1ccc(OCCCCOc2ccc(C(=N)N)cc2)cc1 | 0 |  | 8.3 °C | 0 | Non-toxic | 1.5 µM |  |  | 8 |  |  | 
Cl.N=C(N)c1ccc(OCCCCOc2ccc(C(=N)N)cc2N)c(N)c1 | 5 |  | 9.6 °C |  |  | 9.1 µM | 0 | 0 | 2 |  | 1 | 
N=C(N)c1ccc(OCCCCCOc2ccc(C(=N)N)cc2Br)c(Br)c1 |  |  |  |  |  |  |  |  |  |  |  | Insoluble
Cl.Cl.N=C(N)c1ccc(OCCCCOc2ccc(C(=N)N)cc2[N+](=O)[O-])c([N+](=O)[O-])c1 | 0 |  | 8.5 °C |  |  | 5.4 µM |  |  | 0 |  |  | 
Cl.N=C(N)c1ccc(NCCCNc2ccc(C(=N)N)cc2)cc1 | 1 |  | 11.6 °C |  | animals survived without observable distress | 1.1 µM | 0 | 0 | 5 and 2 |  |  | 
Cl.N=C(N)c1ccc(NCCCCNc2ccc(C(=N)N)cc2N)c(N)c1 | 4 |  | 10.5 °C |  | animals survived without observable distress | 11.1 µM |  |  | 0 |  |  | 
Cl.N=C(N)c1ccc(OCCCCCCOc2ccc(C(=N)N)cc2N)c(N)c1 | 1 |  | 9.5 °C |  |  | 293 µM | 3 | 0 |  |  |  | 
Cl.N=C(N)c1ccc(NCCCCCCNc2ccc(C(=N)N)cc2N)c(N)c1 | 1 |  | 8.3 °C |  | animals survived without observable distress | 5.3 µM |  |  | 3 |  |  | 
Cl.N=C(N)c1ccc(NCCCCCNc2ccc(C(=N)N)cc2N)c(N)c1 | 2 |  | 11 °C |  | animals survived without observable distress | 4.8 µM |  |  | 3 |  |  | 
Cl.N=C(N)c1ccc(NCCCNc2ccc(C(=N)N)cc2N)c(N)c1 | 4 |  | 11 °C |  | animals survived without observable distress | 10.3 µM |  |  | 1 |  |  | 
Cl.Cl.N=C(N)c1ccc(OCCCCCOc2ccc(C(=N)N)cc2Cl)c(Cl)c1 | 0 |  | 10.5 °C |  |  |  |  |  | 0 |  |  | 
COc1cc(C(=N)N)ccc1OCCCOc1ccc(C(=N)N)cc1OC.Cl.Cl | 1 |  | 16.3 °C | 0 |  | 1.3 µM |  |  | 7 |  |  | 
Cl.N=C(N)c1ccc(NCCCCCNc2ccc(C(=N)N)cc2)cc1 | 2 |  | 11.3 °C |  |  | 1.4 µM |  |  |  |  |  | 
N=C(N)c1ccc(OCCOc2ccc(C(=N)N)cc2)cc1 |  |  | 5.4 °C |  |  | 7.3 µM |  |  |  |  |  | 
Cl.N=C(N)c1ccc(NCCNc2ccc(C(=N)N)cc2N)c(N)c1 | 0 |  | 9.1 °C |  | animals survived without observable distress | 12.7 µM |  |  | 0 |  |  | 
Cl.Cl.N=C(N)c1ccc(OCCCOc2ccc(C(=N)N)cc2N)c(N)c1 | 4 |  | 13.6 °C |  |  | 5.8 µM | 0 | 0 | 2 |  | 1 | 
